The values below come from ChEMBL document CHEMBL3045615, “Synthesis and herbicidal evaluation of novel 3-[(alpha-hydroxy-substituted)benzylidene]pyrrolidine-2,4-diones” (J Agric Food Chem, 2005).

As usually defined, the inhibition is how much of the control response was suppressed.

Holding throughout (format): functional
Experiment [1] concerns Brassica rapa subsp. oleifera. The experiment in a line: Herbicidal activity against Brassica rapa subsp. oleifera assessed as inhibition of root growth at 10 ug/ml at 28 +/- 1 degC measured after 65 hr by root test. An outline of the steps:
(§1)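 Rape seeds were presoaked 4 h in distilled water. About 15 seeds were placed per 6-cm Petri plate on filter paper pre-wetted with 2 mL inhibitor solution. Plates germinated in the dark for 65 h at 28 ± 1 °C. Root length of 10 roots per plate was measured and averaged. Result expressed as percentage inhibition.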

Experiment [2] deals with Brassica rapa subsp. oleifera. As to the kind of experiment: Herbicidal activity against Brassica rapa subsp. oleifera assessed as inhibition of root growth at 100 ug/ml at 28 +/- 1 degC measured after 65 hr by root test. An outline of the steps: as §1
Experiment [3] deals with Echinochloa crus-galli. As to the kind of experiment: Herbicidal activity against Echinochloa crus-galli (barnyard grass) assessed as inhibition of seedling growth at 10 ug/ml at 28 +/- 1 degC measured after 65 hr by cup test.
Experiment [4] concerns Echinochloa crus-galli. As to the kind of experiment: Herbicidal activity against Echinochloa crus-galli (barnyard grass) assessed as inhibition of seedling growth at 100 ug/ml at 28 +/- 1 degC measured after 65 hr by cup test.

For the compound `Cc1ccc(/C(O)=C2\C(=O)CN(C(C)(C)C)C2=O)cc1`, the inhibition at 10 µg/mL in experiment [1] was 14%; with Echinochloa crus-galli [3], 36%. Moreover, the inhibition at 100 µg/mL in experiment [2] was found to be 88%; with Echinochloa crus-galli [4], 48%.

Turning to `CC(C)N1CC(=O)/C(=C(/O)c2ccc(C(C)(C)C)cc2)C1=O`, the inhibition at 10 µg/mL in experiment [1] came out at 0%; in the experiment on Echinochloa crus-galli [3] it was 28%. Moreover, the inhibition at 100 µg/mL in experiment [2] came out at 85%; in the experiment on Echinochloa crus-galli [4], 44%.

As to `CC(C)(C)c1ccc(/C(O)=C2\C(=O)CN(C(C)(C)C)C2=O)cc1`, the inhibition at 10 µg/mL came to 64% in experiment [1] and 4% in the experiment on Echinochloa crus-galli [3]. The inhibition at 100 µg/mL in experiment [2] turned out to be 79%; in the experiment on Echinochloa crus-galli [4], 18%.

For `CC(C)c1ccc(/C(O)=C2\C(=O)CN(C(C)(C)C)C2=O)cc1`, the inhibition at 10 µg/mL in experiment [1] was determined as 75%; in the experiment with Echinochloa crus-galli [3], 10%. Also, the results for the inhibition at 100 µg/mL (in experiment [2]; in the experiment with Echinochloa crus-galli [4]) were 83% and 18%, respectively.

With `CCCCCc1ccc(/C(O)=C2\C(=O)CN(C3CC3)C2=O)cc1`, the figures for the inhibition at 10 µg/mL (in experiment [1]; with Echinochloa crus-galli [3]) were 0% and 5%, respectively. The inhibition at 100 µg/mL is 57% in experiment [2] and 23% with Echinochloa crus-galli [4].

Turning to `COc1ccc(/C(O)=C2\C(=O)CN(C3CC3)C2=O)c(OC)c1`, the inhibition at 10 µg/mL in experiment [1] worked out at 16%; in the experiment on Echinochloa crus-galli [3], 78%. In addition, the inhibition at 100 µg/mL in experiment [2] was found to be 77%; with Echinochloa crus-galli [4], 79%.

`Cc1cc(C)cc(/C(O)=C2\C(=O)CN(C(C)C)C2=O)c1`: the inhibition at 10 µg/mL in experiment [1] came to 3%; in the experiment with Echinochloa crus-galli [3], 22%. The inhibition at 100 µg/mL in experiment [2] is 81%; in the experiment with Echinochloa crus-galli [4], 42%.

For the compound `Cc1cc(C)cc(/C(O)=C2\C(=O)CN(C(C)(C)C)C2=O)c1`, the inhibition at 10 µg/mL was determined as 41% in experiment [1] and 1% in the experiment with Echinochloa crus-galli [3]. Also, the inhibition at 100 µg/mL in experiment [2] worked out at 82%; in the experiment on Echinochloa crus-galli [4] it was 40%.

Regarding `COc1ccc(/C(O)=C2\C(=O)CN(C(C)(C)C)C2=O)cc1OC`, the inhibition at 10 µg/mL in experiment [1] stood at 58%; in the experiment with Echinochloa crus-galli [3] it was 0%. Also, the results for the inhibition at 100 µg/mL (in experiment [2]; in the experiment on Echinochloa crus-galli [4]) were 70% and 59%, respectively.

Take `Cc1cc(C)cc(/C(O)=C2\C(=O)CN(C3CC3)C2=O)c1`: the inhibition at 10 µg/mL in experiment [1] is 70%; in the experiment on Echinochloa crus-galli [3], 0%. The figures for the inhibition at 100 µg/mL (in experiment [2]; in the experiment with Echinochloa crus-galli [4]) were 86% and 29%, respectively.

Take `COc1cc(/C(O)=C2\C(=O)CN(C3CC3)C2=O)cc(OC)c1OC`: the inhibition at 10 µg/mL in experiment [1] stood at 45%; with Echinochloa crus-galli [3] it was 4%. The results for the inhibition at 100 µg/mL (in experiment [2]; in the experiment with Echinochloa crus-galli [4]) were 60% and 26%, respectively.

With `CCCc1ccc(/C(O)=C2\C(=O)CN(C3CC3)C2=O)cc1`, the inhibition at 10 µg/mL was 0% in experiment [1] and 8% in the experiment on Echinochloa crus-galli [3]. The results for the inhibition at 100 µg/mL (in experiment [2]; in the experiment on Echinochloa crus-galli [4]) were 75% and 41%, respectively.

Turning to `COCCOCOc1cccc(/C(O)=C2\C(=O)CN(C3CC3)C2=O)c1`, the inhibition at 10 µg/mL in experiment [1] amounted to 0%; with Echinochloa crus-galli [3], 4%. Moreover, the inhibition at 100 µg/mL came out at 35% in experiment [2] and 33% with Echinochloa crus-galli [4].

For `COCCOCOc1ccc(/C(O)=C2\C(=O)CN(C3CC3)C2=O)cc1`, the figures for the inhibition at 10 µg/mL (in experiment [1]; in the experiment with Echinochloa crus-galli [3]) were 19% and 0%, respectively. Moreover, the inhibition at 100 µg/mL in experiment [2] stood at 51%; with Echinochloa crus-galli [4], 12%.

For `COc1ccc(/C(O)=C2\C(=O)CN(C(C)C)C2=O)cc1OC`, the results for the inhibition at 10 µg/mL (in experiment [1]; in the experiment with Echinochloa crus-galli [3]) were 24% and 68%, respectively. For the same compound, the inhibition at 100 µg/mL in experiment [2] stood at 34%; with Echinochloa crus-galli [4], 76%.

In the case of `CC(C)c1ccc(/C(O)=C2\C(=O)CN(C(C)C)C2=O)cc1`, the inhibition at 10 µg/mL (in experiment [1]; with Echinochloa crus-galli [3]) was 0% throughout. For the same compound, the values for the inhibition at 100 µg/mL (in experiment [2]; in the experiment with Echinochloa crus-galli [4]) were 74% and 39%, respectively.
